Experiment: Toxicity liver stage against HepG2, at 10uM
Assay type: cell-based
Design: test concentration 10 uM, cell line HepG2-A16-CD81EGFP
Details: human, HepG2-A16-CD81EGFP cells; read-out: INHIBITION
Procedure, shortened: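 Uninfected HepG2-A16-CD81EGFP cells, 3 × 10^3 per well, 1536-well, plated on prespotted compound at 10 μM final, parasite-free screening media added to match infected plates; puromycin 10 μM positive, DMSO 0.5% negative; run in parallel with 48 h PbLuc assay at 37 °C, 5% CO2; viability by CellTiter-Glo luminescence, normalized to controls.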

Row | SMILES | cytotoxicity at 10 µM [%]
1 | O[C@@H]1C[C@@H](c2nc(Cc3ccccc3)no2)N(Cc2ncc[nH]2)C1 | 2.63
2 | c1cc(-c2c[nH]c([C@@H]3COCCN3CC3CC3)n2)ccn1 | 6.82
3 | CN1C(=O)CO[C@H](c2ccc(NC(=O)c3cccc(F)c3)cc2)[C@H]1CO | 10
4 | CC(=O)N1CCN2C[C@H](CO)[C@@H](c3ccccc3)[C@H]2C1 | 3.54
5 | COc1cccc2c1ccn2CCNC(=O)CCNc1ncccn1 | -6.27
6 | O=C(NCCC(O)c1cccs1)c1ccco1 (stereo unspecified) | -14.7
7 | CC(C)NC(=O)NCCn1nc(C(F)(F)F)n(C)c1=O | -0.173
8 | Cc1cccc(C(=O)N2CCc3c(CN(C)C)nn(C)c3C2)n1 | 3.61
9 | O=C(c1ccoc1)N1CCC2(C1)CN(c1nccs1)C2 | 1.07
10 | Cc1noc([C@H]2COC[C@H]3CN(C(=O)Cc4cccc(F)c4)C[C@H]32)n1 | 6.93
11 | Cc1cccc(N2CCCC3(C2)CN(c2nncs2)CCO3)c1 (stereo unspecified) | 9
12 | CCO[C@H]1CO[C@@]2(CCCN(C(=O)c3ccc(OC)c(F)c3)C2)C1 | 5.69
13 | COc1ccc(Br)c(C(=O)NCC2CCN(S(=O)(=O)C3CC3)CC2)c1 | -24.3
14 | CC(C)N(C)C(=O)C1=NOC2(CCN(C(=O)c3ccccn3)C2)C1 (stereo unspecified) | -13.4
15 | CCn1cc(CNC(=O)C2CCCC2)cn1 | 9.18
16 | CCn1cc(CN2CCN(C(=O)c3cc(Br)cs3)CC2)c(C)n1 | 4.95
17 | CCc1ccccc1NC(=O)NCc1nnc(SC)n1C | 3.73
18 | Cc1ncc(CNC(=O)CCc2ccccc2F)c(C2CCCN2C)n1 (stereo unspecified) | -7.55
19 | Nc1nc(C2CCN(C(=O)c3cnccn3)CC2)cs1 | -7.33
20 | COc1ccc(S(=O)(=O)N2CCC(O)(CN(C)C)C2)cc1 (stereo unspecified) | -3.36
21 | Cc1cc(-c2cc(F)ccc2C(=O)O)nc(C2CCCCN2C(C)C)n1 (stereo unspecified) | -3.42
22 | C[C@]1(O)CN(Cc2cscn2)CC[C@@H]1Oc1cccc(F)c1 | 7.08
23 | Cn1ccnc1CN1CCC(Cc2ccccn2)CC1 | -10.2

Row | SMILES | cytotoxicity at 10 µM [%]
24 | CNc1nc(C2CCCCN2C(=O)COC)nc2c1CN(C)CC2 (stereo unspecified) | -13.1
25 | CNc1nc(C2CCCCN2C(=O)C(C)(C)OC)nc2c1CN(C)CC2 (stereo unspecified) | -6.61
26 | CC(=O)N1CCCCC1c1nnc2n1CCNC2 (stereo unspecified) | 14.7
27 | O=C(Nc1cccnc1N1CCSCC1)c1ccc2c(c1)CCC2 | -2.03
28 | CC(C)(C)CNC(=O)c1ccc(C(=O)O)nc1 | 10.4
29 | CCc1noc(CN2CCOC3(CCCC3)C2)n1 | -3.54
30 | Cc1ccc(CNC(=O)Nc2nnc(C(C)C)s2)n1C | -10
31 | O=C(NCc1cccnc1-n1cncn1)c1cc(Cl)ccn1 | -3.76
32 | CCC(=O)NCC(=O)NCC1(O)CCC(C(C)(C)C)CC1 (stereo unspecified) | 6.93
33 | Cc1cccc(CNc2ccc(C(=O)N3CCC(CO)CC3)cc2)c1 | 18.9
34 | CC(C)N(C(=O)Cn1nc2n(c1=O)CCCCC2)C1CCC1 | -7.62
35 | CN(Cc1ccccc1)c1ccc(C(F)(F)F)cn1 | 10.2
36 | Cc1nc(CN2CCC(CNC(=O)C3(C#N)CCCC3)CC2)oc1C | 1.29
37 | O=C(NCC(O)c1ccc(F)cc1F)c1cccnc1O (stereo unspecified) | 7.58
38 | CCCOc1cc(C)ccc1NC(=O)NCCNC(=O)C(C)C | 8.31
39 | Cc1nnc2ccc(C(=O)N3CCSC(C)(C)C3)cn12 | -3.54
40 | O=C(c1cc2ccccc2o1)N1CCN(Cn2cc(Cl)cn2)CC1 | 9.31
41 | Cc1cc(C)cc(C(=O)NCCCC2(C3OCCO3)CCOCC2)c1 | 9.4
42 | CC(NC(=O)N1CCSC(C)(C)C1)c1noc(-c2ccccc2)n1 (stereo unspecified) | -22.3
43 | CCOc1cccc(C(C)NCc2ccc(OC)c(OC)c2OC)c1 (stereo unspecified) | 29.4
44 | Cc1ccc(N2CCCC3(CCN(C(=O)c4sccc4C)C3)C2)nn1 (stereo unspecified) | -107
45 | CN1C(=O)CC(c2ccccc2)C12CCN(c1ncccn1)CC2 (stereo unspecified) | -99.4
46 | CS(=O)(=O)N1C[C@H](NC(=O)c2ccno2)[C@@H]2OCCC[C@@H]21 | -112

Row | SMILES | cytotoxicity at 10 µM [%]
47 | CN(c1nccc(-c2cnc3sc(Cl)cn3c2=O)n1)C1CCCCC1 | 1.36
48 | NCCC1CN(c2nc(-c3ccccc3)nc3c2CCNC3)CCO1 (stereo unspecified) | -9.26
49 | NCCn1cc(C(=O)N2CCCCCC2c2ccco2)nn1 (stereo unspecified) | -4.94
50 | c1cncc(CN2CCc3ncnc(NCCc4c[nH]cn4)c3CC2)c1 | 2.57
51 | c1ccc(CCc2n[nH]c(CCN3CCCCC3)n2)cc1 | 5.05
52 | Cc1cc(N2CCC(c3ncc[nH]3)CC2)cc(C)n1 | -1.95
53 | CSCc1ccc(N2CCN(c3ccc(Cl)cn3)CC2)nc1 | -9.64
54 | Cc1cc(C)n(CCN(C)c2ccc(-c3nc(C4CC4)no3)cn2)n1 | 6.08
55 | CN1CCNC(=O)C12CCN(C(=O)c1ccc3[nH]c(=O)[nH]c3c1)CC2 | 0.5
56 | CCOc1ccc(CN2CCC3(CC2)CNC(=O)C3)cn1 | 0.987
57 | Fc1ccccc1Cc1noc(CN2CC[C@@H]3CCCC[C@H]3C2)n1 | -6.1
58 | Cc1nc2c(c(N(C)CC3Cc4ccccc4CN3C)n1)CCNCC2 (stereo unspecified) | -29
59 | Cc1n[nH]c(C)c1CCC(=O)NCC1CCCN(C2CCCC2)C1 (stereo unspecified) | -6.32
60 | CCCN(Cc1ccc(S(=O)(=O)NC)cc1)Cc1ccccc1OC | -0.89
61 | O=C(NCCCc1nnc2ccccn12)c1ccccc1C1CCNC1 (stereo unspecified) | -2.51
62 | O=C(c1cccc(S(=O)(=O)NCCc2cscn2)c1)N1CCOCC1 | 5.67
63 | COc1ccccc1OC1CCN(c2nccc(N)n2)CC1 | 9.28
64 | CSc1ccccc1C(=O)NCc1cc2n(n1)CCCN(CC(C)C)C2 | 3.05
65 | CCN1CCCC1CNC(=O)CCSc1ccc2c(c1)OCCO2 (stereo unspecified) | -1.58
66 | CN(CCO)Cc1nnc(C2CCN(C(=O)CN3CCCC3)CC2)n1C | 2.1
67 | COc1cc(N2CCC(c3nccn3Cc3cccnc3)CC2)ncn1 | -4.4
68 | COCc1cc(N2CCOC(c3ccc(F)cc3)C2)ncn1 (stereo unspecified) | -0.987
69 | CSCc1noc(CNC(=O)[C@H]2CNC[C@@H](C(=O)N3CCCC3)C2)n1 | 2.79

Row | SMILES | cytotoxicity at 10 µM [%]
70 | Cc1ccc([C@H]2CN(C(C)C)C[C@@H]2NS(=O)(=O)N2CCOCC2)o1 | -1.01
71 | CN(c1ccc(C(=O)NCCN2CCOCC2)c(Cl)c1)S(C)(=O)=O | -11.1
72 | CCC(NC(=O)c1coc(COc2cccc(F)c2F)n1)C(=O)NC (stereo unspecified) | 1.03
73 | Cc1nnc(SCC(=O)N2CCC3(CC2)c2ccccc2CC3O)o1 (stereo unspecified) | -20.7
74 | O=C(CCC1CCN(Cc2ncc[nH]2)CC1)Nc1ccccc1Cl | -21.8
75 | OCCC1CN(C2CCC2)CCN1C1CCCC1 (stereo unspecified) | -18.5
76 | CN(CCc1ccccc1)c1cnn(CC(=O)N2CCSCC2)c(=O)c1 | -8.74
77 | CCOC(=O)COc1ccc(C(C)=O)c(O)c1 | -19.3
78 | COCc1cc(CNc2cnn(CC(F)F)c2)ccc1OC | -7.58
79 | CCOc1ncccc1CNC(=O)c1cccc(C)n1 | -2.42
80 | CC(C)c1nc(CN2CCC(c3ccnn3CCO)CC2)no1 | -5.71
81 | Cc1nccn1CC1CCCN1S(=O)(=O)Cc1ccc(F)cc1 (stereo unspecified) | -7.69
82 | Cc1cc(C(=O)N2CCCC2c2noc(C)n2)[nH]n1 (stereo unspecified) | -18.7
83 | CC(C)c1noc(CCC(=O)NCC2CC2)n1 | -28.7
84 | CCc1ncc2c(n1)CN(CCCc1nc3ccccc3o1)CC2 | -10.6
85 | O=C(c1cccc2c1OCO2)N1CCCCC1Cn1cccn1 (stereo unspecified) | -1.25
86 | Cc1nc(C2CCCN(C(=O)c3ccc(OCC4CC4)cc3)C2)no1 (stereo unspecified) | -7.69
87 | COc1cccc(COCC(=O)N2CCCC(n3ccnc3)C2)c1 (stereo unspecified) | -8.38
88 | COCCCNc1c(C#N)c2c(c3nncn13)CN(C)CC2 | 5.86
89 | CCN1C(=O)CCC12CCC(NC(=O)c1ccncc1F)CC2 (stereo unspecified) | 0.758
90 | Cn1nnc2c1CCN(CC1CC1)C2COCC1CC1 (stereo unspecified) | -110
91 | COCC1CN(Cc2ccc3c(c2)OCO3)Cc2ncn(C)c21 (stereo unspecified) | 4.18
92 | CNCC(=O)N1CCCC1c1cncc(Oc2ccc(F)cc2)n1 (stereo unspecified) | -6.44

Row | SMILES | cytotoxicity at 10 µM [%]
93 | COCC(=O)N1CCn2c(COc3cccnc3)cnc2C1C (stereo unspecified) | 2.14
94 | Cc1ccc(N2C[C@H](C)[C@]3(CCN(c4cccnc4)C3=O)C2)nn1 | -1.22
95 | CC(=O)N1CCC(c2nc3ccc(-c4ccnn4C)cn3n2)CC1 | 6.84
96 | CN1C(=O)CCC12CCN(c1ccc(C#N)cn1)CC2 | -109
97 | COCc1nc(-c2ccnc(N3CCNCC3)n2)no1 | 12.5
98 | COCC1c2c(cnn2C)CCN1C(=O)c1cc(C)on1 (stereo unspecified) | -79.5
99 | CN(C)C(=O)CN1CCn2cc(Cn3cccn3)nc2C1 | 4.96
100 | O=C(Cc1ccccn1)N1CCc2ncnc(NC3CCC3)c2CC1 | 3.25
101 | O=C(C1CCC2(CCN(CC3CCOCC3)CC2)O1)N1CCCCO1 (stereo unspecified) | 1.08
102 | CN(C)CCOCC1CN(Cc2ccsc2)Cc2nnn(C)c21 (stereo unspecified) | 14.1
103 | c1cc(CN2CCC3(CCOCC3COCC3CC3)CC2)co1 (stereo unspecified) | -2.69
104 | CCN1CC2(CCOCC2)c2cc(NS(=O)(=O)CC)ccc21 | -104
105 | Cc1cccc(CN2C[C@@H]3COC[C@]3(CNC(=O)c3ccccc3)C2)n1 | -0.0606
106 | Cn1cc(C(=O)NCc2cncc3c2CCN(S(C)(=O)=O)C3)cn1 | -105
107 | CN(Cc1ccco1)Cc1cncc2c1CCN(Cc1ccoc1)C2 | -108
108 | Cc1nc(CO[C@H]2CN(C(=O)c3cccn3C)[C@@H]3COC[C@H]23)cs1 | -112
109 | CNC(=O)c1ccc2c(c1)C1(CCN(CCOC)CC1)C(=O)N2 | -1.92
110 | COc1ccc(/C=C/CN2C[C@@H]3CC[C@H]2CN(S(=O)(=O)N(C)C)C3)cc1 | -2.72
111 | NCC1CCC(C(NC(=O)CC2CCCCC2)c2ccccn2)CC1 (stereo unspecified) | -7.19

— ChEMBL document CHEMBL4513216, “Probing the Open Global Health Chemical Diversity Library for Multistage-Active Starting Points for Next-Generation Antimalarials” (ACS Infect Dis, 2020)
